In BindingDB's records for doi:10.1021/jm000452m (Abbott Laboratories, 2001):

Key:
[1] = In vitro potency against TNF alpha induced expression of intercellular adhesion molecule-1 on human vascular endothelial cells using CAM ELISA assay
[2] = molecular target: T1, Vascular cell adhesion protein 1 (Homo sapiens, UniProt P19320); assay: In vitro potency against TNF alpha induced expression of VCAM-1 on human vascular endothelial cells using CAM ELISA assay
T1 sequence (P19320 whole entry): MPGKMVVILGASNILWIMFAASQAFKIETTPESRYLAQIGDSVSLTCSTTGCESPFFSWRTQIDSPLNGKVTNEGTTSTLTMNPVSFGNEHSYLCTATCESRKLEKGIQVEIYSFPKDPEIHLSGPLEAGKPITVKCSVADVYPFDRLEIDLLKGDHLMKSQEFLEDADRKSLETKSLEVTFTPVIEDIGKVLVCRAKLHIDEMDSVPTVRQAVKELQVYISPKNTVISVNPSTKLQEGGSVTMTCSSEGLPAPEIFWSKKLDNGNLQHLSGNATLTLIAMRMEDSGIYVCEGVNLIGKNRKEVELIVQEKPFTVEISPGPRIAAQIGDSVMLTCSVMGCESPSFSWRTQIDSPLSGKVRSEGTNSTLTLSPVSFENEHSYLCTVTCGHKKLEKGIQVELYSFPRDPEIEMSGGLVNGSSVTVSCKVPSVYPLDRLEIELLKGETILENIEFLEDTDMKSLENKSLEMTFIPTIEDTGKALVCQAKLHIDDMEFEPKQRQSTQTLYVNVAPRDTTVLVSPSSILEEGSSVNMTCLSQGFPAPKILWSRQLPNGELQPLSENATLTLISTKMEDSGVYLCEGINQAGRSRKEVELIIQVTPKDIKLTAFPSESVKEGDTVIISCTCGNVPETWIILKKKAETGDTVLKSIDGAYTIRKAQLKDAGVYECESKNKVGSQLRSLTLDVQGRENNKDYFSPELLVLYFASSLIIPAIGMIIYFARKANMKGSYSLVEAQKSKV
How it was run: (§1)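 Surface E-selectin, ICAM-1 or VCAM-1 was detected with mouse monoclonal primary antibody (overnight, 4 °C), then HRP anti-mouse IgG and OPD, with absorbance read at 490 nm. IC50 from triplicates; SEM across repeat triplicate runs.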

[3] = In vitro potency against TNF alpha induced expression of Selectin E on human vascular endothelial cells using CAM ELISA assay
[4] = molecular target: Intercellular adhesion molecule 1 (Homo sapiens, UniProt P05362); assay: In vitro potency against TNF alpha induced expression of intercellular adhesion molecule-1 on human vascular endothelial cells using CAM ELISA assay
How it was run: as §1

E-selectin = molecular target: T2, E-selectin (Homo sapiens, UniProt P16581); assay: In vitro potency against TNF alpha induced expression of Selectin E on human vascular endothelial cells using CAM ELISA assay
T2 sequence (P16581 whole entry): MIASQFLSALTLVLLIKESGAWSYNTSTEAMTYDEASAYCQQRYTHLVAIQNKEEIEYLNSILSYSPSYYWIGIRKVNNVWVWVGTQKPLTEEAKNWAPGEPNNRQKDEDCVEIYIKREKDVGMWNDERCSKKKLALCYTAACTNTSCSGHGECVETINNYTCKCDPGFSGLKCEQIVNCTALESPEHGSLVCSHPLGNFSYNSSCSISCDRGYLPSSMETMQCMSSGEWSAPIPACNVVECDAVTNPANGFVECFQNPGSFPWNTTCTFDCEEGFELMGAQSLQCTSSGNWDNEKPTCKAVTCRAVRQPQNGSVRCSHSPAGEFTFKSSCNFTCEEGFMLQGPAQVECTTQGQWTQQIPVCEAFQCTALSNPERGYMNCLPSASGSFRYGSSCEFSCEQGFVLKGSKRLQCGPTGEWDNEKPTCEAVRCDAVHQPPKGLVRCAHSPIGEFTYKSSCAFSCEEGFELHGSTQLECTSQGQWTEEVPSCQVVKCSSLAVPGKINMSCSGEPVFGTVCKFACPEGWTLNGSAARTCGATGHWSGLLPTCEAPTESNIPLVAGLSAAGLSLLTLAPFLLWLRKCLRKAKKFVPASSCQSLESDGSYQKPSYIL
How it was run: as §1

Chain of Intercellular adhesion molecule 1 (P05362 whole entry): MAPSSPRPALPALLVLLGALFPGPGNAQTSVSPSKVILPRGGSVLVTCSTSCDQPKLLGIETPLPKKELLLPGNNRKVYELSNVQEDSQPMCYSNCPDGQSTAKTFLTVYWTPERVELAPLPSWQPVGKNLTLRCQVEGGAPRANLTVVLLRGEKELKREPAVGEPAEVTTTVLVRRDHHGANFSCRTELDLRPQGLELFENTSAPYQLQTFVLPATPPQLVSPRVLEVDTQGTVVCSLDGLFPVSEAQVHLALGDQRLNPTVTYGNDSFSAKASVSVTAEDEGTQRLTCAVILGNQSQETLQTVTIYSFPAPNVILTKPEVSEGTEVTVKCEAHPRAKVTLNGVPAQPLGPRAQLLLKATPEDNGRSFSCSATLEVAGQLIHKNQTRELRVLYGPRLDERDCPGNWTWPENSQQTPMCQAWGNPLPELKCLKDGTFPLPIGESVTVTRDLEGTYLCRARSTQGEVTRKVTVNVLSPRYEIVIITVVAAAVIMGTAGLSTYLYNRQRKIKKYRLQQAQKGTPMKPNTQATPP

`Cc1ccc(Sc2cncc3sccc23)cc1` [4-p-Tolylsulfanyl-thieno[2,3-c]pyridine] gave an IC50 [1] of 1800 nM, an IC50 [2] of 2100 nM and an IC50 [3] of 1700 nM.
`Cc1ccc(Sc2cncc3sc(CN=O)cc23)cc1` [4-p-Tolylsulfanyl-thieno[2,3-c]pyridine-2-carbaldehyde oxime] gave an IC50 [2] greater than 4000 nM, an IC50 [4] of 1900 nM and an IC50 (E-selectin) of 1500 nM.
In the case of `CCc1cc2c(Cl)ncnc2s1` [4-Chloro-6-ethyl-thieno[2,3-d]pyrimidine], the IC50 [1] is reported as greater than 100000 nM, the IC50 [2] is reported as 18000 nM and the IC50 [3] is reported as 27000 nM.
`NC(=O)c1cc2c(Sc3ccccn3)cncc2s1` [4-(Pyridin-2-ylsulfanyl)-thieno[2,3-c]pyridine-2-carboxylic acid amide] showed an IC50 [1] of 2300 nM, an IC50 [2] of 65000 nM and an IC50 [3] of 660 nM.
With `NC(=O)c1cc2c(Sc3ccc(C(F)(F)F)cc3)cncc2s1` [4-(4-Trifluoromethyl-phenylsulfanyl)-thieno[2,3-c]pyridine-2-carboxylic acid amide] the IC50 [1] was 39 nM, the IC50 [2] was greater than 100 nM and the IC50 [3] was 44 nM.
Compound `Cc1ccc(Sc2cncc3sc(C(N)=S)cc23)cc1` [4-p-Tolylsulfanyl-thieno[2,3-c]pyridine-2-carbothioic acid amide] has an IC50 [1] of 160 nM, an IC50 [2] of 19000 nM and an IC50 [3] of 150 nM.
In the case of `NC(=O)c1cc2c(Sc3ccc(Cl)c(Cl)c3)cncc2s1` [4-(3,4-Dichloro-phenylsulfanyl)-thieno[2,3-c]pyridine-2-carboxylic acid amide], the IC50 [1] is reported as 37 nM, the IC50 [2] is reported as greater than 1000 nM and the IC50 [3] is reported as 100 nM.
`Cc1ccc(Sc2cncc3sc(C(N)=O)cc23)c(C)c1` [4-(2,4-Dimethyl-phenylsulfanyl)-thieno[2,3-c]pyridine-2-carboxylic acid amide] showed an IC50 [1] of 54 nM, an IC50 [2] of 770 nM and an IC50 [3] of 43 nM.
In the case of `Cc1ccc(Sc2cncc3sc(C(C)N=O)cc23)cc1` (centres undefined) [1-(4-p-Tolylsulfanyl-thieno[2,3-c]pyridin-2-yl)-ethanone oxime], the IC50 [2] is reported as greater than 1000 nM, the IC50 [4] is reported as 85 nM and the IC50 (E-selectin) is reported as 55 nM.
In the case of `CCc1cc2c(Sc3nnc(N)s3)ncnc2s1` [GNF-Pf-1931], the IC50 [1] is reported as 6300 nM, the IC50 [2] is reported as 2500 nM and the IC50 [3] is reported as 3000 nM.
With `CCc1cc2c(SCc3ccccc3)ncnc2s1` [4-Benzylsulfanyl-6-ethyl-thieno[2,3-d]pyrimidine] the IC50 [1] was 99000 nM, the IC50 [2] was 17000 nM and the IC50 [3] was 95000 nM.
For `Cc1ccc(Sc2cncc3sc(C(N)=O)cc23)cc1` [4-p-Tolylsulfanyl-thieno[2,3-c]pyridine-2-carboxylic acid amide], the IC50 [2] was greater than 1000 nM.
For `Cc1cccc(Sc2cncc3sc(C(N)=O)cc23)c1` [4-m-Tolylsulfanyl-thieno[2,3-c]pyridine-2-carboxylic acid amide], the IC50 [1] was 140 nM, the IC50 [2] was greater than 4000 nM and the IC50 [3] was 45 nM.
`Cc1ccc(Sc2cncc3sc(/C=N/OCC(=O)O)cc23)cc1` [(4-p-Tolylsulfanyl-thieno[2,3-c]pyridin-2-ylmethyleneaminooxy)-acetic acid] showed an IC50 [1] greater than 4000 nM, an IC50 [2] greater than 4000 nM and an IC50 [3] greater than 4000 nM.
Compound `Cc1occc1Sc1cncc2sc(C(N)=O)cc12` [4-(2-Methyl-furan-3-ylsulfanyl)-thieno[2,3-c]pyridine-2-carboxylic acid amide] has an IC50 [1] of 570 nM, an IC50 [2] greater than 1000 nM and an IC50 [3] of 600 nM.
Compound `Cc1ccc(Sc2ccnc3sc(C(N)=O)cc23)cc1` [4-p-Tolylsulfanyl-thieno[2,3-b]pyridine-2-carboxylic acid amide] has an IC50 [1] of 39000 nM, an IC50 [2] of 15000 nM and an IC50 [3] of 16000 nM.
Compound `Cc1ccc(Sc2cncc3sc(C(=O)NN)cc23)cc1` [4-p-Tolylsulfanyl-thieno[2,3-c]pyridine-2-carboxylic acid hydrazide] has an IC50 [1] of 32 nM, an IC50 [2] of 46000 nM and an IC50 [3] of 32 nM.
`CCc1cc2c(=O)[nH]cnc2s1` [MLS000029626] gave an IC50 [1] greater than 100000 nM, an IC50 [2] greater than 100000 nM and an IC50 [3] greater than 100000 nM.
Compound `CCc1cc2c(NCc3ccccc3)ncnc2s1` [Benzyl-(6-ethyl-thieno[2,3-d]pyrimidin-4-yl)-amine] has an IC50 [1] of 56000 nM, an IC50 [2] of 59000 nM and an IC50 [3] of 49000 nM.
`CCc1cc2c(Sc3nnc(C)s3)ncnc2s1` [6-Ethyl-4-(5-methyl-[1,3,4]thiadiazol-2-ylsulfanyl)-thieno[2,3-d]pyrimidine] showed an IC50 [1] of 5000 nM, an IC50 [2] of 3500 nM and an IC50 [3] of 4000 nM.
Work on `Cc1ccc(Sc2cncc3sc(C(=O)NCCCN4CCOCC4)cc23)cc1` [4-p-Tolylsulfanyl-thieno[2,3-c]pyridine-2-carboxylic acid (3-morpholin-4-yl-propyl)-amide] yielded an IC50 [1] greater than 4000 nM, an IC50 [2] greater than 4000 nM and an IC50 [3] greater than 4000 nM.
With `Cc1ccc(Sc2cncc3sc(C(N)=O)cc23)cc1C` [4-(3,4-Dimethyl-phenylsulfanyl)-thieno[2,3-c]pyridine-2-carboxylic acid amide] the IC50 [1] was 8 nM, the IC50 [2] was greater than 1000 nM and the IC50 [3] was 13 nM.
